From ChEMBL document CHEMBL4007487, “Discovery of Novel Pyridone-Conjugated Monosulfactams as Potent and Broad-Spectrum Antibiotics for Multidrug-Resistant Gram-Negative Infections” (J Med Chem, 2017) come the findings set out here.

≈ marks a conversion by molar mass, not a printed value. A value given as a limit tells only on which side of the number the result lay.

One series concerns Pseudomonas aeruginosa. Description: Antibacterial activity against extended spectrum beta-lactamase IMP-4 producing multidrug resistant Pseudomonas aeruginosa clinical isolates after 18 hrs by broth microdilution method. Format: functional.
The next series concerns Klebsiella pneumoniae. Briefly: Antibacterial activity against extended spectrum beta-lactamase KPC-2 producing multidrug resistant Klebsiella pneumoniae clinical isolates after 18 hrs by broth microdilution method. Format: functional. (In general: Broth dilution looks for growth in wells or tubes with falling amounts of substance.)
Another series deals with Acinetobacter baumannii. Briefly: Antibacterial activity against extended spectrum beta-lactamase OXA-23 producing multidrug resistant Acinetobacter baumannii clinical isolates after 18 hrs by broth microdilution method. Format: functional.
The next series deals with Escherichia coli. Description: Antibacterial activity against extended spectrum beta-lactamases producing Escherichia coli clinical isolates after 18 hrs by broth microdilution method. Format: functional.
The next series has as its system Plasma. Description: Fraction unbound in human plasma at 10 uM after 4 hrs by LC-MS/MS based rapid equilibrium dialysis method. Format: ADME, cell-free. The procedure, abridged: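 Human plasma spiked at 10 μM was dialysed against buffer in a rapid equilibrium dialysis device for 4 h at 37 °C under 5% CO2 (n = 4). Both sides were quantified by LC–MS/MS. Fraction unbound was taken as the buffer concentration divided by the total plasma-side concentration.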
Background: In equilibrium dialysis only unbound substance equilibrates across the membrane.

The nature of series [1]: Drug degradation in human plasma at 10 uM after 4 hrs by LC-MS/MS analysis. Format: ADME, cell-free. As to conditions: read-out: Drug degradation. The procedure, abridged: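 Human plasma containing compound (10 μM, n = 4) was incubated for 4 h at 37 °C under 5% CO2. Concentrations at T0 and at 4 h were measured by LC–MS/MS, and degradation was expressed as a percentage relative to the T0 average.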

The mark [2] stands for this setting: Klebsiella pneumoniae, 18 h, read-out: MIC.

By MIC is commonly meant the lowest concentration that inhibits growth of the organism. For `C=CC(O/N=C(\C(=O)N[C@@H]1C(=O)N(OS(=O)(=O)O)C1(C)C)c1csc(N)n1)c1cc(=O)c(O)cn1O` (some centres undefined), the MIC was 0.5 to 2 µg/mL (≈ 0.918 to 3.67 µM) in the series on Pseudomonas aeruginosa, above 0.03 to 64 µg/mL in the series on Klebsiella pneumoniae and 0.25 to 2 µg/mL (≈ 0.459 to 3.67 µM) in the series with Acinetobacter baumannii.
Regarding `CC(C)OCC(O/N=C(\C(=O)N[C@@H]1C(=O)N(OS(=O)(=O)O)C1(C)C)c1csc(N)n1)c1cc(=O)c(O)cn1O` (some centres undefined), the MIC in the series on Pseudomonas aeruginosa lay within 0.5 to 8 µg/mL (≈ 0.847 to 13.5 µM); in the series on Klebsiella pneumoniae (setting [2]), 0.25 to 64 µg/mL (≈ 0.423 to 108 µM); against Acinetobacter baumannii, 1 to 8 µg/mL (≈ 1.69 to 13.5 µM).
Consider `CC(C)[C@@H](O/N=C(\C(=O)N[C@@H]1C(=O)N(OS(=O)(=O)O)C1(C)C)c1csc(N)n1)c1cc(=O)c(O)cn1O`, for which the MIC was in the range of 1 to 4 µg/mL (≈ 1.78 to 7.14 µM) against Pseudomonas aeruginosa, 0.06 to 0.5 µg/mL (≈ 0.107 to 0.892 µM) in the series with Klebsiella pneumoniae (setting [2]), 0.25 to 64 µg/mL (≈ 0.446 to 114 µM) with Acinetobacter baumannii and 0.06 to 2 µg/mL (≈ 0.107 to 3.57 µM) against Escherichia coli.
For the compound `CC1(C)[C@H](NC(=O)/C(=N\OC(c2cccs2)c2cc(=O)c(O)cn2O)c2csc(N)n2)C(=O)N1OS(=O)(=O)O` (some centres undefined), the figures for the MIC with Pseudomonas aeruginosa, in the series with Klebsiella pneumoniae (setting [2]) and with Acinetobacter baumannii were 0.5 to 2 µg/mL (≈ 0.832 to 3.33 µM), 0.06 to 16 µg/mL (≈ 0.0999 to 26.6 µM) and 0.5 to 2 µg/mL (≈ 0.832 to 3.33 µM), respectively.
As to `CSC[C@@H](O/N=C(\C(=O)N[C@@H]1C(=O)N(OS(=O)(=O)O)C1(C)C)c1csc(N)n1)c1cc(=O)c(O)cn1O`, the MIC against Pseudomonas aeruginosa is 1 to 8 µg/mL (≈ 1.73 to 13.8 µM); with Klebsiella pneumoniae (setting [2]) it was 0.125 to 0.5 µg/mL (≈ 0.216 to 0.864 µM); with Acinetobacter baumannii it was 0.5 to 2 µg/mL (≈ 0.864 to 3.46 µM).
For `CC1(C)[C@H](NC(=O)/C(=N\OC(c2cc(=O)c(O)cn2O)C2CC2)c2csc(N)n2)C(=O)N1OS(=O)(=O)O` (some centres undefined), the MIC is 0.25 to 4 µg/mL (≈ 0.448 to 7.16 µM) in the series with Pseudomonas aeruginosa, 0.06 to 64 µg/mL against Klebsiella pneumoniae, 0.5 to 2 µg/mL (≈ 0.895 to 3.58 µM) with Acinetobacter baumannii and 0.06 to 4 µg/mL (≈ 0.107 to 7.16 µM) against Escherichia coli. Moreover, the Fu with Plasma is 39%. The metabolised at 4 h, 10 µM in series [1] was 24%.
For the compound `COCC(O/N=C(\C(=O)N[C@@H]1C(=O)N(OS(=O)(=O)O)C1(C)C)c1csc(N)n1)c1cc(=O)c(O)cn1O` (some centres undefined), the results for the MIC in the series on Pseudomonas aeruginosa, in the series with Klebsiella pneumoniae (setting [2]) and against Acinetobacter baumannii were 1 to 4 µg/mL (≈ 1.78 to 7.11 µM), 0.06 to 2 µg/mL (≈ 0.107 to 3.56 µM) and 0.125 to 1 µg/mL (≈ 0.222 to 1.78 µM), respectively. In addition, the Fu with Plasma turned out to be 67%. Further, the metabolised at 4 h, 10 µM in series [1] is 57%.
The corresponding values for `CC(O/N=C(\C(=O)N[C@@H]1C(=O)N(OS(=O)(=O)O)C1(C)C)c1nsc(N)n1)c1cc(=O)c(O)cn1O` (some centres undefined) are 0.5 to 64 µg/mL (≈ 0.937 to 120 µM), 0.25 to 64 µg/mL (≈ 0.469 to 120 µM), 2 to 64 µg/mL (≈ 3.75 to 120 µM), 37% and 13%.
On to `Cc1cc(=O)c(O)cn1CCO/N=C(\C(=O)N[C@@H]1C(=O)N(OS(=O)(=O)O)C1(C)C)c1csc(N)n1`, for which the MIC with Pseudomonas aeruginosa is 64 µg/mL (≈ 121 µM); in the series on Klebsiella pneumoniae (setting [2]), 8 to 64 µg/mL (≈ 15.1 to 121 µM); against Acinetobacter baumannii, 8 to 64 µg/mL (≈ 15.1 to 121 µM); against Escherichia coli it was 1 to 64 µg/mL (≈ 1.88 to 121 µM).
Regarding `CC1(C)[C@H](NC(=O)/C(=N\OC(c2nccs2)c2cc(=O)c(O)cn2O)c2csc(N)n2)C(=O)N1OS(=O)(=O)O` (some centres undefined), the MIC was 1 to 2 µg/mL (≈ 1.66 to 3.32 µM) in the series with Pseudomonas aeruginosa and 0.5 to 2 µg/mL (≈ 0.831 to 3.32 µM) against Acinetobacter baumannii.
In the case of `CCC(O/N=C(\C(=O)N[C@@H]1C(=O)N(OS(=O)(=O)O)C1(C)C)c1csc(N)n1)c1cc(=O)c(O)cn1O` (some centres undefined), the minimal inhibitory concentration (MIC) against Pseudomonas aeruginosa was 0.125 to 4 µg/mL (≈ 0.229 to 7.32 µM); in the series with Klebsiella pneumoniae, above 0.03 to 64 µg/mL; against Acinetobacter baumannii, 0.25 to 2 µg/mL (≈ 0.457 to 3.66 µM); against Escherichia coli, 0.25 to 2 µg/mL (≈ 0.457 to 3.66 µM). In the series with Plasma, the Fu turned out to be 35%. Further, the metabolised at 4 h, 10 µM in series [1] was 27%.
Turning to `CC1(C)[C@H](NC(=O)/C(=N\OC(c2ccccc2)c2cc(=O)c(O)cn2O)c2csc(N)n2)C(=O)N1OS(=O)(=O)O` (some centres undefined), the MIC against Pseudomonas aeruginosa and against Acinetobacter baumannii was 0.5 to 2 µg/mL (≈ 0.841 to 3.36 µM) in each case.
Regarding `Cn1nc(O)c(=O)nc1SCCO/N=C(\C(=O)N[C@@H]1C(=O)N(OS(=O)(=O)O)C1(C)C)c1csc(N)n1`, the MIC fell in the range of 16 to 64 µg/mL (≈ 28.3 to 113 µM) against Pseudomonas aeruginosa, 16 to 64 µg/mL (≈ 28.3 to 113 µM) in the series with Klebsiella pneumoniae (setting [2]), 16 to 64 µg/mL (≈ 28.3 to 113 µM) with Acinetobacter baumannii and 1 to 8 µg/mL (≈ 1.77 to 14.2 µM) in the series with Escherichia coli.
In the case of `CC1(C)[C@H](NC(=O)/C(=N\OC(C(=O)O)c2cc(=O)c(O)cn2O)c2csc(N)n2)C(=O)N1OS(=O)(=O)O` (some centres undefined), the MIC is 1 to 4 µg/mL (≈ 1.78 to 7.11 µM) in the series on Pseudomonas aeruginosa, 0.25 to 1 µg/mL (≈ 0.444 to 1.78 µM) in the series on Klebsiella pneumoniae (setting [2]), 0.5 µg/mL (≈ 0.889 µM) against Acinetobacter baumannii and 0.125 to 4 µg/mL (≈ 0.222 to 7.11 µM) against Escherichia coli.
